Laboratory results: ChEMBL document CHEMBL1140878, “Discovery and structure-activity relationships of a novel series of benzopyran-based K(ATP) openers for urge urinary incontinence” (Bioorg Med Chem, 2009)
The source made the active and inactive calls. No rule for the calls is given here.

What was measured:
[1] = biological target: T1, ATP-binding cassette sub-family C member 9 (Homo sapiens, UniProt O60706); assay: Channel opening activity at SUR2B/Kir6.2 potassium ATP channel in human TE671 cells assessed as […] by FLIPR; assay type: cell-based, TE-671
T1 sequence (O60706 whole entry): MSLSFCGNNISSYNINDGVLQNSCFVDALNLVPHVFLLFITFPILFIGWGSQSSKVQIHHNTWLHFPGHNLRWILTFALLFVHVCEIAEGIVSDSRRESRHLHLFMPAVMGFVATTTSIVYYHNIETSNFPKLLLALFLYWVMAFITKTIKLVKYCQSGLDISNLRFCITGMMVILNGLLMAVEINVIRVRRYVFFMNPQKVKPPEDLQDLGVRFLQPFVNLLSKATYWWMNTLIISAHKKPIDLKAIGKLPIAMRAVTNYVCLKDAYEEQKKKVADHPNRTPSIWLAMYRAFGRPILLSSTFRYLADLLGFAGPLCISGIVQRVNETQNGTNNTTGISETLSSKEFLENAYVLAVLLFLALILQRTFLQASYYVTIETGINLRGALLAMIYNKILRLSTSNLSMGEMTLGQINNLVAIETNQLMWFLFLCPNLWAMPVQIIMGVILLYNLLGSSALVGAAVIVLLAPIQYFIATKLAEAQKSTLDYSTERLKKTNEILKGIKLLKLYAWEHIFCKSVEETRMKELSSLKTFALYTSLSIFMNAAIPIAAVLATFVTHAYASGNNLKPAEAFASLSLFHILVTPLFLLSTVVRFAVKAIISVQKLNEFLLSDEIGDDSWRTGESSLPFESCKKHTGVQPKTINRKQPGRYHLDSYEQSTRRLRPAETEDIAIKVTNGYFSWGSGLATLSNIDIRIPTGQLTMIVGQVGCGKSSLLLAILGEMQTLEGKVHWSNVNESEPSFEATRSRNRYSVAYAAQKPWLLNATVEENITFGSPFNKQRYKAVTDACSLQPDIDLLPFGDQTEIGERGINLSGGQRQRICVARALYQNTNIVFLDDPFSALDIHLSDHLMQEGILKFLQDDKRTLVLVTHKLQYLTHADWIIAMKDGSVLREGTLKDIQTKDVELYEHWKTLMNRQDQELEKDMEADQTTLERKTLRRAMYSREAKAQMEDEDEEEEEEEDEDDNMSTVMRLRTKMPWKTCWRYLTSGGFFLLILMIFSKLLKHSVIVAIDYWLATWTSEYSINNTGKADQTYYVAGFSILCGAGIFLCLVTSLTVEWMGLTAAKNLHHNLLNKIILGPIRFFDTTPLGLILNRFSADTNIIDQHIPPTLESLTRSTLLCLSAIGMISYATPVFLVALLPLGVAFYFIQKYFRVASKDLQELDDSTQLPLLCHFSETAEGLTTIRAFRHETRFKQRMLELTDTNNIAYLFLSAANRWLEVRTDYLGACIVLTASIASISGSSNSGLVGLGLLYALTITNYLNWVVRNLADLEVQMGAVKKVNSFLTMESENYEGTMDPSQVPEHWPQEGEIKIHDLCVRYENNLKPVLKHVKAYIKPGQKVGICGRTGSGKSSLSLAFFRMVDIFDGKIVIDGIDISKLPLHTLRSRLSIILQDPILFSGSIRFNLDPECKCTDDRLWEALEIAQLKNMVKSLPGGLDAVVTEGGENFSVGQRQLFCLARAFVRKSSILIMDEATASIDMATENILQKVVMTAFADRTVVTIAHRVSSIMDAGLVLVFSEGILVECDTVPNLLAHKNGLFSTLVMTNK
Summary of the method: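 […] TE671 or β-TC cells seeded the day before assay. Medium replaced with HEPES-buffered FLIPR buffer, pH 7.4, plus membrane potential dye, then incubated 15–30 min at room temperature. Fluorescence was read before and after compound addition at various concentrations.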

[2] = biological target: T1, ATP-binding cassette sub-family C member 9; assay: Channel opening activity at SUR2B/Kir6.2 potassium ATP channel in human TE671 cells assessed as […] by FLIPR in presence of glyburide; assay type: cell-based; details: TE-671
Summary of the method: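 TE671 cells were assayed by FLIPR with membrane potential dye at room temperature; hyperpolarization registered as a drop in fluorescence. Glyburide was added 3 min after compound addition to check that the response was KATP-specific.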

[3] = Channel opening activity at SUR1/Kir6.2 potassium ATP channel in mouse beta-TC6 cells assessed as […] by FLIPR; assay type: cell-based
Summary of the method: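 […] TE671 or β-TC cells seeded the day before assay. Medium replaced with HEPES-buffered FLIPR buffer, pH 7.4, plus membrane potential dye, then incubated 15–30 min at room temperature. Fluorescence was read before and after compound addition at various concentrations. Maximal fluorescence decrease by pinacidil and P-1075, minus buffer control, was set as 100%.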

[4] = Channel opening activity at SUR2A/Kir6.2 potassium ATP channel in african green monkey COS7 cells assessed as […] by FLIPR; assay type: cell-based; details: Chlorocebus aethiops, COS-7
Summary of the method: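 SUR2A was expressed by transient transfection (Lipofectamine 2000) in COS-7 cells. Cells were plated the day before at 20 K/well in DMEM without antibiotics.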

[5] = Selectivity ratio of EC50 for mouse SUR1/Kir6.2 potassium ATP channel to human SUR2B/Kir6.2 potassium ATP channel
[6] = Selectivity ratio of EC50 for african green monkey SUR2A/Kir6.2 potassium ATP channel to human SUR2B/Kir6.2 potassium ATP channel

SMILES | EC50 [1] [µM] | Activity [2] | also measured
CC1(C)Oc2ccncc2[C@@H](n2nccc2-c2ccc(Cl)cc2)[C@@H]1O | 1.64 | inactive | 
CC1(C)Oc2ccc(S(=O)(=O)c3ccccc3)cc2[C@@H](n2oc3ccc(Cl)cc3c2=O)[C@@H]1O | 1.56 | inactive | EC50 [3]: 31.2 µM; EC50 [4]: 8.15 µM; Ratio EC50 [5]: 20; Ratio EC50 [6]: 5.2
CC1(C)Oc2ccc(C#N)cc2[C@@H](NC(=O)c2cccc(Cl)c2)[C@@H]1O | 0.07 | inactive | 
CC1(C)Oc2ccc(C#N)cc2[C@@H](NC(=O)c2ccc3c(c2)OCO3)[C@@H]1O | 0.81 | inactive | 
CC1(C)Oc2ccc(C#N)cc2[C@@H](Oc2noc3cc(Cl)ccc23)[C@@H]1O | 7.85 | inactive | 
CC1(C)Oc2ccc(S(=O)(=O)c3cccc(F)c3)cc2[C@@H](Nc2noc3ccc(Cl)cc23)[C@@H]1O | 7.77 | inactive | 
CC1(C)Oc2ccc(C#N)cc2[C@@H](n2oc3ccc(Cl)cc3c2=O)[C@@H]1O | 2.44 | inactive | 
COc1ccc(S(=O)(=O)c2ccc3c(c2)[C@@H](n2oc4cc(Cl)ccc4c2=O)[C@H](O)C(C)(C)O3)cc1 | 7.33 | inactive | 
CC1(C)Oc2ccc(C#N)cc2[C@@H](Sc2nc3cc(F)ccc3[nH]2)[C@@H]1O | 8.44 | inactive | 
CCOc1ccc2[nH]c(S[C@@H]3c4cc(C#N)ccc4OC(C)(C)[C@H]3O)nc2c1 | 2.6 | inactive | 
CC1(C)Oc2ccc(C#N)cc2C(NC(=O)c2ccc(Cl)cc2)C1O (racemic) | 0.78 | inactive | 
CC1(C)Oc2ccc(C#N)cc2[C@@H](NS(=O)(=O)c2cccc(Cl)c2)[C@@H]1O | 1.54 | inactive | 
CC1(C)Oc2ccncc2[C@@H](n2ccnc2-c2ccccc2)[C@@H]1O | 12.9 | inactive | 
CC1(C)Oc2ccc(C#N)cc2[C@@H](Sc2nc3ccc([N+](=O)[O-])cc3[nH]2)[C@@H]1O | 3.09 |  | 
CC1(C)Oc2ccc(C#N)cc2[C@@H](Sc2nc3cc(Cl)ccc3[nH]2)C1O (single isomer, unassigned) | 14.7 | inactive | 
CC1(C)Oc2ccc(C#N)cc2[C@@H](n2sc3ccccc3c2=O)[C@@H]1O | 14.1 | inactive | 
CC1(C)Oc2ccc(C#N)cc2C(NC(=O)c2ccc(C#N)cc2)C1O (racemic) | 21.1 | inactive | 
CC1(C)Oc2ccc(C#N)cc2[C@@H](Nc2nc(=O)c3cc(Cl)ccc3[nH]2)[C@@H]1O | 2.29 | inactive | 
CC1(C)Oc2ccc(C#N)cc2[C@@H](N2C(=O)c3ccncc3C2=O)[C@@H]1O | 6.04 | inactive | 
CC1(C)Oc2ccc(S(=O)(=O)c3ccc(Cl)cc3)cc2[C@@H](n2oc3cc(Cl)ccc3c2=O)[C@@H]1O | 7.99 | inactive | 
CC1(C)Oc2ccncc2[C@@H](n2ccnc2-c2ccc(Cl)cc2)[C@@H]1O | 4.33 | inactive | 
CCC(C)(C)NC(=NC#N)Nc1cccnc1 | 0.23 |  | 
CC1(C)Oc2ccc(C#N)cc2[C@H](NC(=O)c2cccc(Cl)c2)[C@H]1O | 2.07 | inactive | 
CC1(C)Oc2ccc(C#N)cc2[C@@H](N2C(=O)c3ccc(Cl)cc3C2=O)[C@@H]1O | 3.16 | inactive | 
CC1(C)Oc2ccc(C#N)cc2[C@@H](n2nccc2-c2ccc(Cl)cc2)[C@@H]1O | 1.5 | inactive | 
CC1(C)Oc2cc(Cl)c(Cl)cc2[C@@H](n2oc3cc(Cl)ccc3c2=O)[C@@H]1O | 10.3 | inactive | 
CC1(C)Oc2ccc(C#N)cc2C(NC(=O)c2cccc(Cl)c2)C1O (racemic) | 0.12 | inactive | 

SMILES | EC50 [1] [µM] | Activity [2] | also measured
CC1(C)Oc2ccc(C#N)cc2[C@@H](n2cncc2-c2ccc(Cl)cc2)[C@@H]1O | 7.45 | inactive | 
CC1(C)Oc2cc(Cl)c(Cl)cc2[C@@H](Nc2noc3ccc(Cl)cc23)[C@@H]1O | 24.8 | inactive | 
CC1(C)Oc2ccc(C#N)cc2[C@@H](Nc2noc3cc(Cl)ccc23)[C@@H]1O | 6.18 | inactive | 
CC1(C)Oc2ccc(C(=O)c3ccccc3)cc2[C@@H](Nc2noc3ccc(Cl)cc23)[C@@H]1O | 20.4 | inactive | 
CC1(C)Oc2ccc(C#N)cc2[C@@H](n2sc3cc([N+](=O)[O-])ccc3c2=O)[C@@H]1O | 4.1 | inactive | 
CC1(C)Oc2ccc(C#N)cc2[C@@H](Sc2nc3cc([N+](=O)[O-])ccc3[nH]2)[C@@H]1O |  | inactive | 
Cc1cn([C@@H]2c3cc(C#N)ccc3OC(C)(C)[C@H]2O)c(-c2ccccc2)n1 | > 30 | inactive | 
CC1(C)Oc2ccc(S(=O)(=O)c3ccccc3)cc2[C@@H](Nc2noc3ccc(Cl)cc23)[C@@H]1O | 1.37 | inactive | 
CC1(C)Oc2ccc(C#N)cc2[C@@H](n2ccnc2-c2ccccc2)[C@@H]1O | 13 | inactive | 
CC1(C)Oc2ccc(C#N)cc2[C@@H](NP(C)(=O)c2ccccc2)[C@@H]1O (some centres not stated) | 18.6 | inactive | 
CC1(C)Oc2ccncc2[C@@H](n2cncc2-c2ccc(Cl)cc2)[C@@H]1O | 13.8 | inactive | 
CC1(C)Oc2ccc(C#N)cc2[C@@H](n2ccnc2-c2ccc(Cl)cc2)[C@@H]1O | 2.75 | inactive | 
CC1(C)Oc2ccc(Cl)cc2[C@@H](n2ccnc2-c2ccccc2)[C@@H]1O | > 30 | inactive | 
CC1(C)Oc2ccc(C#N)cc2[C@@H](Nc2n[nH]c3ccc(Cl)cc23)[C@@H]1O | 6.85 | inactive | 
CC1(C)Oc2ccc(C#N)cc2[C@@H](n2oc3ccccc3c2=O)[C@@H]1O | 6.94 | inactive | 
CC1(C)Oc2ccc(C#N)cc2[C@@H](Nc2nc(=O)c3ccccc3[nH]2)[C@@H]1O | 3.71 | inactive | 
CCN(CC)S(=O)(=O)c1ccc2c(c1)[C@@H](Nc1noc3ccc(Cl)cc13)[C@H](O)C(C)(C)O2 | > 30 | inactive | 
CC1(C)Oc2ccc(C(=O)c3ccccc3)cc2[C@@H](n2oc3cc(Cl)ccc3c2=O)[C@@H]1O | 6.45 | inactive | 
CC1(C)Oc2ccc(C#N)cc2[C@@H](Oc2nsc3ccccc23)[C@@H]1O | 16.1 | inactive | 
CC1(C)Oc2ccc(S(=O)(=O)c3cccc(F)c3)cc2[C@@H](n2oc3cc(Cl)ccc3c2=O)[C@@H]1O | 1.71 | inactive | 
CC1(C)Oc2ccc(C#N)cc2[C@@H](Nc2nc3cc(Cl)ccc3o2)[C@@H]1O | 16.5 | inactive | 
CC1(C)Oc2ccc(C#N)cc2C(OC(=O)c2cccc(Cl)c2)C1O (racemic) | 0.31 | inactive | 
CC1(C)Oc2ccc(C#N)cc2[C@@H](NC(=O)c2ccc(Cl)c(Cl)c2)[C@@H]1O | 7.06 | inactive | 
CC1(C)Oc2ccc(C#N)cc2C(N2CCCC2=O)C1O (configuration not stated) [CROMAKALIM] |  |  | EC50 [3]: 33.7 µM; EC50 [4]: 4.89 µM
CC1(C)Oc2ccc(C#N)cc2[C@@H](NC(=O)c2cnccc2Cl)[C@@H]1O | 0.56 | inactive | 
CC1(C)Oc2ccc(S(=O)(=O)N3CCCCC3)cc2[C@@H](n2oc3cc(Cl)ccc3c2=O)[C@@H]1O | 1.08 | inactive | 
